According to ChEMBL document CHEMBL4138178, “Green, unexpected synthesis of bis-coumarin derivatives as potent anti-bacterial and anti-inflammatory agents” (2018):
Converted amounts (≈) assume the structure as drawn.

Legend:
Format in all cases: functional
Prevotella intermedia = assay: Antibacterial activity against Prevotella intermedia after 24 hrs by broth microdilution method
Erythrocyte = assay: Anti-inflammatory activity in human RBC membranes assessed as inhibition of heat-induced hemolysis at 100 ug/mL incubated for 20 mins at 54 degC by UV-VIS spectrometer analysis relative to control
How it was run: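 Washed human RBCs as 40% (v/v) stock in isotonic 10 mM sodium phosphate buffer pH 7.4 with 0.9% NaCl. Compound 0.1 mg/mL in isotonic buffer with 30 µL erythrocyte suspension, duplicate sets. One pair heated at 54 °C for 20 min, other held at 0-5 °C. Spun 3 min at 1300 rpm, supernatant absorbance at 540 nm. % inhibition = 100 × [1 − (OD2−OD1)/(OD3−OD1)]; vehicle control.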

Escherichia coli = assay: Antibacterial activity against Escherichia coli MTCC 443 after 24 hrs by broth microdilution method; settings: MTCC 443, 24 h
How it was run: (§1)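 Broth tube dilution in BHI broth, run in triplicate. Strains sub-cultured at 35 °C for 48 h. Inoculum grown in BHI at 35 °C for 2–6 h and adjusted to 0.5 McFarland. Ten-tube serial dilution of compound, 200 µL diluted culture added to each tube. Media plus culture tube as control. Incubated 24 h at 37 °C; MIC read by turbidity.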

Bacillus cereus = assay: Antibacterial activity against Bacillus cereus after 24 hrs by broth microdilution method
Pseudomonas aeruginosa = assay: Antibacterial activity against Pseudomonas aeruginosa MTCC 25668 after 24 hrs by broth microdilution method; settings: MTCC 25668, 24 h; how it was run: as §1
Enterococcus faecalis = assay: Antibacterial activity against Enterococcus faecalis MTCC 35550 after 24 hrs by broth microdilution method; settings: MTCC 35550, 24 h; how it was run: as §1
Staphylococcus aureus = assay: Antibacterial activity against Staphylococcus aureus MTCC 12598 after 24 hrs by broth microdilution method; settings: MTCC 12598, 24 h; how it was run: as §1

Compound	MIC (Prevotella intermedia) [µg/mL]	inhibition at 100 µg/mL (Erythrocyte) [%]	MIC (Escherichia coli) [µg/mL]	MIC (Bacillus cereus) [µg/mL]	MIC (Pseudomonas aeruginosa) [µg/mL]	MIC (Enterococcus faecalis) [µg/mL]	MIC (Staphylococcus aureus) [µg/mL]
Cc1ccc2oc(=O)cc(C(CC(=O)O)c3c(O)c4ccccc4oc3=O)c2c1 (centres undefined)	6.25 (≈ 15.9 µM)	14.1	3.25 (≈ 8.28 µM)	25 (≈ 63.7 µM)	25 (≈ 63.7 µM)	1.56 (≈ 3.98 µM)	1.56 (≈ 3.98 µM)
Cc1ccc2c(C3CC(=O)Oc4c3c(=O)oc3ccccc43)cc(=O)oc2c1 (centres undefined)	3.25 (≈ 8.68 µM)	36.8	1.56 (≈ 4.17 µM)	6.25 (≈ 16.7 µM)	25 (≈ 66.8 µM)	3.25 (≈ 8.68 µM)	6.25 (≈ 16.7 µM)
CCOC(=O)C1=C(N)Oc2c(c(=O)oc3ccccc23)C1c1cc(=O)oc2ccc(OC)cc12 (centres undefined)	1.56 (≈ 3.38 µM)	52.1	6.25 (≈ 13.5 µM)	6.25 (≈ 13.5 µM)	25 (≈ 54.2 µM)	6.25 (≈ 13.5 µM)	6.25 (≈ 13.5 µM)
Cc1ccc2oc(=O)cc(C3CC(=O)Oc4c3c(=O)oc3ccccc43)c2c1 (centres undefined)	3.25 (≈ 8.68 µM)	31.4	1.56 (≈ 4.17 µM)	50 (≈ 134 µM)	25 (≈ 66.8 µM)	6.25 (≈ 16.7 µM)	12.5 (≈ 33.4 µM)
O=C(O)CC(c1c(O)c2ccccc2oc1=O)c1cc(=O)oc2ccc(Cl)cc12 (centres undefined)	3.25 (≈ 7.87 µM)	61.2	1.56 (≈ 3.78 µM)	25 (≈ 60.6 µM)	25 (≈ 60.6 µM)	1.56 (≈ 3.78 µM)	3.25 (≈ 7.87 µM)
N#CC1=C(N)Oc2c(c(=O)oc3ccccc23)C1c1cc(=O)oc2c1ccc1ccccc12 (centres undefined)	1.56 (≈ 3.59 µM)	54.4	6.25 (≈ 14.4 µM)	1.56 (≈ 3.59 µM)	25 (≈ 57.5 µM)	1.56 (≈ 3.59 µM)	3.25 (≈ 7.48 µM)
O=C(O)CC(c1c(O)c2ccccc2oc1=O)c1cc(=O)oc2c1ccc1ccccc12 (centres undefined)	25 (≈ 58.4 µM)	59.1	3.25 (≈ 7.59 µM)	6.25 (≈ 14.6 µM)	6.25 (≈ 14.6 µM)	1.56 (≈ 3.64 µM)	6.25 (≈ 14.6 µM)
CCOC(=O)C1=C(N)Oc2c(c(=O)oc3ccccc23)C1c1cc(=O)oc2ccc(Cl)cc12 (centres undefined)	1.56 (≈ 3.35 µM)	62.2	6.25 (≈ 13.4 µM)	25 (≈ 53.7 µM)	1.56 (≈ 3.35 µM)	1.56 (≈ 3.35 µM)	12.5 (≈ 26.8 µM)
N#CC1=C(N)Oc2c(c(=O)oc3ccccc23)C1c1cc(=O)oc2ccc(Cl)cc12 (centres undefined)	6.25 (≈ 14.9 µM)	43.3	6.25 (≈ 14.9 µM)	25 (≈ 59.7 µM)	6.25 (≈ 14.9 µM)	3.25 (≈ 7.76 µM)	25 (≈ 59.7 µM)
CCOC(=O)C1=C(N)Oc2c(c(=O)oc3ccccc23)C1c1cc(=O)oc2ccc(C)cc12 (centres undefined)	6.25 (≈ 14 µM)	42.3	1.56 (≈ 3.5 µM)	6.25 (≈ 14 µM)	6.25 (≈ 14 µM)	6.25 (≈ 14 µM)	3.25 (≈ 7.3 µM)
COc1ccc2oc(=O)cc(C3CC(=O)Oc4c3c(=O)oc3ccccc43)c2c1 (centres undefined)	25 (≈ 64 µM)	50.5	3.25 (≈ 8.33 µM)	6.25 (≈ 16 µM)	6.25 (≈ 16 µM)	6.25 (≈ 16 µM)	6.25 (≈ 16 µM)
CCOC(=O)C1=C(N)Oc2c(c(=O)oc3ccccc23)C1c1cc(=O)oc2c1ccc1ccccc12 (centres undefined)	6.25 (≈ 13 µM)	61.2	1.56 (≈ 3.24 µM)	6.25 (≈ 13 µM)	1.56 (≈ 3.24 µM)	6.25 (≈ 13 µM)	6.25 (≈ 13 µM)
O=C1CC(c2cc(=O)oc3ccc(Cl)cc23)c2c(c3ccccc3oc2=O)O1 (centres undefined)	6.25 (≈ 15.8 µM)	70.7	6.25 (≈ 15.8 µM)	25 (≈ 63.3 µM)	25 (≈ 63.3 µM)	3.25 (≈ 8.23 µM)	6.25 (≈ 15.8 µM)
Cc1ccc2oc(=O)cc(C3C(C#N)=C(N)Oc4c3c(=O)oc3ccccc43)c2c1 (centres undefined)	6.25 (≈ 15.7 µM)	11.2	6.25 (≈ 15.7 µM)	6.25 (≈ 15.7 µM)	25 (≈ 62.8 µM)	1.56 (≈ 3.92 µM)	6.25 (≈ 15.7 µM)
Cc1ccc2c(C3C(C#N)=C(N)Oc4c3c(=O)oc3ccccc43)cc(=O)oc2c1 (centres undefined)	6.25 (≈ 15.7 µM)	69.1	1.56 (≈ 3.92 µM)	1.56 (≈ 3.92 µM)	1.56 (≈ 3.92 µM)	6.25 (≈ 15.7 µM)	1.56 (≈ 3.92 µM)
COc1ccc2oc(=O)cc(C(CC(=O)O)c3c(O)c4ccccc4oc3=O)c2c1 (centres undefined)	6.25 (≈ 15.3 µM)	23.3	1.56 (≈ 3.82 µM)	6.25 (≈ 15.3 µM)	1.56 (≈ 3.82 µM)	1.56 (≈ 3.82 µM)	3.25 (≈ 7.96 µM)
O=C1CC(c2cc(=O)oc3c2ccc2ccccc23)c2c(c3ccccc3oc2=O)O1 (centres undefined)	25 (≈ 60.9 µM)	37.6	6.25 (≈ 15.2 µM)	25 (≈ 60.9 µM)	1.56 (≈ 3.8 µM)	6.25 (≈ 15.2 µM)	25 (≈ 60.9 µM)
CCOC(=O)C1=C(N)Oc2c(c(=O)oc3ccccc23)C1c1cc(=O)oc2cc(C)ccc12 (centres undefined)	6.25 (≈ 14 µM)	69.4	6.25 (≈ 14 µM)	25 (≈ 56.1 µM)	6.25 (≈ 14 µM)	6.25 (≈ 14 µM)	12.5 (≈ 28.1 µM)
COc1ccc2oc(=O)cc(C3C(C#N)=C(N)Oc4c3c(=O)oc3ccccc43)c2c1 (centres undefined)	6.25 (≈ 15.1 µM)	15.3	1.56 (≈ 3.76 µM)	6.25 (≈ 15.1 µM)	1.56 (≈ 3.76 µM)	3.25 (≈ 7.84 µM)	12.5 (≈ 30.2 µM)
Cc1ccc2c(C(CC(=O)O)c3c(O)c4ccccc4oc3=O)cc(=O)oc2c1 (centres undefined)	25 (≈ 63.7 µM)	76.4	3.25 (≈ 8.28 µM)	6.25 (≈ 15.9 µM)	6.25 (≈ 15.9 µM)	3.25 (≈ 8.28 µM)	3.25 (≈ 8.28 µM)
CC(=O)Oc1ccccc1C(=O)O [ASPIRIN]		36.2					
O=C(O)c1cn(C2CC2)c2cc(N3CCNCC3)c(F)cc2c1=O [CIPROFLOXACIN]	6.25 (≈ 18.9 µM)			6.25 (≈ 18.9 µM)		6.25 (≈ 18.9 µM)	
